Measurements reported in ChEMBL document CHEMBL3352301, “Novel sulfonyl(thio)urea derivatives act efficiently both as insulin secretagogues and as insulinomimetic compounds” (Eur J Med Chem, 2014).
Activity calls are given as the source filed them. No cut-off for these calls is given here.

Experiments:
[1] = tested on: Rattus norvegicus; assay: Antihyperglycemic activity in fasted hyperglycemic Wistar rat assessed as serum glucose level at 10 mg/kg, po measured 60 mins post dose by oral glucose tolerance test (reference value: 182.55 +/- 6.95 mg/dL); type: functional
In short: (§1)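 Rats fasted at least 16 h (water free) were given glucose 4 g/kg by oral gavage; test compounds 10 mg/kg were gavaged in 0.3% Tween 80. Tail-vein blood was taken before dosing and at 15, 30, 60 and 180 min, then centrifuged. Serum glucose was measured by the glucose oxidase method. Six determinations per group, mean ± S.E.M.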

[2] = tested on: Rattus norvegicus; assay: Antihyperglycemic activity in fasted hyperglycemic Wistar rat assessed as serum glucose level at 10 mg/kg, po measured 180 mins post dose by oral glucose tolerance test (reference value: 141.15 +/- 4.47 mg/dL); type: functional; in short: as §1
[3] = tested on: Rattus norvegicus; assay: Antihyperglycemic activity in fasted hyperglycemic Wistar rat assessed as serum glucose level at 10 mg/kg, po measured 30 mins post dose by oral glucose tolerance test (reference value: 190.15 +/- 1.77 mg/dL); type: functional; in short: as §1
[4] = tested on: Rattus norvegicus; assay: Antihyperglycemic activity in fasted hyperglycemic Wistar rat assessed as serum glucose level at 10 mg/kg, po measured 15 mins post dose by oral glucose tolerance test (reference value: 177.46 +/- 5.95 mg/dL); type: functional; in short: as §1
[5] = tested on: Rattus norvegicus; assay: Insulin secretagogue activity in fasted hyperglycemic Wistar rat assessed as insulin level at 10 mg/kg, po measured 60 mins post dose by ELISA method (reference value: 0.59 +/- 0.004 ng/mL); type: functional
[6] = tested on: Rattus norvegicus; assay: Toxicity in fasted hyperglycemic Wistar rat assessed as LDH level at 10 mg/kg, po by spectrophotometry based LDH release assay (reference value: 75.63 +/- 7.08 IU/L); type: organism-based; parameters: dose 10 mg/kg, route oral; conditions: in vivo
[7] = tested on: Soleus muscle; assay: Increase in GLUT4 expression in Wistar rat soleus muscle membranes at 10 uM after 60 mins by immunofluorescence analysis; type: functional, cell membranes
In short: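 Soleus was taken after 60 min in vitro incubation, or 180 min after oral gavage at 10 mg/kg. Tissue was fixed in 4% paraformaldehyde, paraffin-embedded and cut at 5 µm, with citrate antigen retrieval. Sections were stained with mouse anti-GLUT4 (1:500, overnight) then Cy3 anti-mouse, with DAPI counterstain. GLUT4 distribution was assessed qualitatively.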

[8] = tested on: Soleus muscle; assay: Stimulation of glucose uptake in Wistar rat soleus muscle at 10 uM in presence of 350 uM cycloheximide by liquid scintillation counting based [14C]-2-deoxy-D-glucose uptake assay; type: functional, tissue-based
In short: (§2)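 Rat soleus in Krebs-Ringer bicarbonate (37 °C, O2/CO2 95:5, pH 7.4). Inhibitor or modulator (wortmannin 100 nM, H89, PMA 100 nM or cycloheximide) was present through a 30 min preincubation and a 60 min incubation, with or without compound. 14C-2-deoxy-D-glucose was added during incubation only. Uptake by scintillation counting normalised to Lowry protein; n=4 of 3 independent experiments.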

[9] = tested on: Rattus norvegicus; assay: Increase in GLUT4 expression in soleus muscle membranes of Wistar rat at 10 mg/kg, po after 180 mins by immunofluorescence analysis; conditions: Membrane
[10] = tested on: Soleus muscle; assay: Stimulation of protein synthesis in Wistar rat soleus muscle at 10 uM by liquid scintillation counting based 1-[U-14C]leucine incorporation assay; type: functional, tissue-based
In short: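 Soleus muscles from fasted rats were preincubated 30 min in Krebs-Ringer bicarbonate (O2/CO2 95:5, pH 7.4), then incubated 60 min with compound and L-[U-14C]leucine. The reaction was stopped with cold TCA (7% final). Incorporation was expressed as cpm/mg protein (Lowry); n=4 of 3 independent experiments.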

[11] = tested on: Soleus muscle; assay: Increase in GLUT4 expression in Wistar rat soleus muscle at 20 uM after 60 mins in presence of 350 uM cycloheximide by polyacrylamide gel electrophoresis and immunoblotting analysis; type: functional, tissue-based
[12] = tested on: Soleus muscle; assay: Stimulation of glucose uptake in Wistar rat soleus muscle assessed as glucose level per mg of protein at 100 uM by liquid scintillation counting based [14C]-2-deoxy-D-glucose uptake assay (reference value: 0.16 +/- 0.03 nmol glucose/mg protein); type: functional
[13] = tested on: Soleus muscle; assay: Stimulation of glucose uptake in Wistar rat soleus muscle at 10 uM in presence of 100 nM PI-3K inhibitor wortmannin by liquid scintillation counting based [14C]-2-deoxy-D-glucose uptake assay; type: functional, tissue-based; in short: as §2
[14] = tested on: Rattus norvegicus; assay: Insulin secretagogue activity in fasted hyperglycemic Wistar rat assessed as insulin level at 10 mg/kg, po measured 15 mins post dose by ELISA method (reference value: 2.84 +/- 0.002 ng/mL); type: functional
[15] = Effect on glucose uptake in Wistar rat soleus muscle assessed per mg of protein at 1 uM by liquid scintillation counting based [14C]-2-deoxy-D-glucose uptake assay (reference value: 0.16 +/- 0.03 nmol glucose/mg protein); type: functional
[16] = tested on: Rattus norvegicus; assay: Insulin secretagogue activity in fasted hyperglycemic Wistar rat assessed as insulin level at 10 mg/kg, po measured 30 mins post dose by ELISA method (reference value: 0.75 +/- 0.007 ng/mL); type: functional
[17] = tested on: Rattus norvegicus; assay: Effect on glycogen content in liver of fasted hyperglycemic Wistar rat assessed per gram of tissue at 10 mg/kg, po measured 3 hrs post dose (reference value: 14.6 +/- 1.27 mg/g of tissue); type: functional
[18] = tested on: Soleus muscle; assay: Stimulation of glucose uptake in Wistar rat soleus muscle at 10 uM in presence of 10 uM PKA inhibitor H89 by liquid scintillation counting based [14C]-2-deoxy-D-glucose uptake assay; type: functional, tissue-based; in short: as §2
[19] = tested on: Rattus norvegicus; assay: Effect on glycogen content in skeletal muscle of fasted hyperglycemic Wistar rat assessed per gram of tissue at 10 mg/kg, po measured 3 hrs post dose (reference value: 8.6 +/- 1 mg/g of tissue); type: functional
[20] = tested on: Rattus norvegicus; assay: Insulin secretagogue activity in fasted hyperglycemic Wistar rat assessed as insulinogenic index ratio at 10 mg/kg, po by ELISA method (reference value: 0.66 ng/mg); type: functional
In short: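 Serum insulin (ELISA) and glucose (glucose oxidase) were sampled from 0 to 60 min after oral glucose 4 g/kg plus compound 10 mg/kg gavage in fasted rats. Incremental areas under the curves were computed. Insulinogenic index = AUC insulin / AUC glucose over 0–60 min.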

[21] = tested on: Soleus muscle; assay: Increase in GLUT4 expression in Wistar rat soleus muscle at 20 uM after 60 mins by polyacrylamide gel electrophoresis and immunoblotting analysis; type: functional, tissue-based
[22] = Effect on glucose uptake in Wistar rat soleus muscle assessed per mg of protein at 10 uM by liquid scintillation counting based [14C]-2-deoxy-D-glucose uptake assay (reference value: 0.16 +/- 0.03 nmol glucose/mg protein); type: functional
[23] = tested on: Soleus muscle; assay: Stimulation of glucose uptake in Wistar rat soleus muscle at 10 uM in presence of 100 nM PMA by liquid scintillation counting based [14C]-2-deoxy-D-glucose uptake assay; type: functional, tissue-based; in short: as §2
[24] = biological target: ATP-binding cassette sub-family C member 8 (Homo sapiens, UniProt Q09428); assay: Binding affinity to SUR1 (unknown origin)
ATP-binding cassette sub-family C member 8, sequence (Q09428 whole entry): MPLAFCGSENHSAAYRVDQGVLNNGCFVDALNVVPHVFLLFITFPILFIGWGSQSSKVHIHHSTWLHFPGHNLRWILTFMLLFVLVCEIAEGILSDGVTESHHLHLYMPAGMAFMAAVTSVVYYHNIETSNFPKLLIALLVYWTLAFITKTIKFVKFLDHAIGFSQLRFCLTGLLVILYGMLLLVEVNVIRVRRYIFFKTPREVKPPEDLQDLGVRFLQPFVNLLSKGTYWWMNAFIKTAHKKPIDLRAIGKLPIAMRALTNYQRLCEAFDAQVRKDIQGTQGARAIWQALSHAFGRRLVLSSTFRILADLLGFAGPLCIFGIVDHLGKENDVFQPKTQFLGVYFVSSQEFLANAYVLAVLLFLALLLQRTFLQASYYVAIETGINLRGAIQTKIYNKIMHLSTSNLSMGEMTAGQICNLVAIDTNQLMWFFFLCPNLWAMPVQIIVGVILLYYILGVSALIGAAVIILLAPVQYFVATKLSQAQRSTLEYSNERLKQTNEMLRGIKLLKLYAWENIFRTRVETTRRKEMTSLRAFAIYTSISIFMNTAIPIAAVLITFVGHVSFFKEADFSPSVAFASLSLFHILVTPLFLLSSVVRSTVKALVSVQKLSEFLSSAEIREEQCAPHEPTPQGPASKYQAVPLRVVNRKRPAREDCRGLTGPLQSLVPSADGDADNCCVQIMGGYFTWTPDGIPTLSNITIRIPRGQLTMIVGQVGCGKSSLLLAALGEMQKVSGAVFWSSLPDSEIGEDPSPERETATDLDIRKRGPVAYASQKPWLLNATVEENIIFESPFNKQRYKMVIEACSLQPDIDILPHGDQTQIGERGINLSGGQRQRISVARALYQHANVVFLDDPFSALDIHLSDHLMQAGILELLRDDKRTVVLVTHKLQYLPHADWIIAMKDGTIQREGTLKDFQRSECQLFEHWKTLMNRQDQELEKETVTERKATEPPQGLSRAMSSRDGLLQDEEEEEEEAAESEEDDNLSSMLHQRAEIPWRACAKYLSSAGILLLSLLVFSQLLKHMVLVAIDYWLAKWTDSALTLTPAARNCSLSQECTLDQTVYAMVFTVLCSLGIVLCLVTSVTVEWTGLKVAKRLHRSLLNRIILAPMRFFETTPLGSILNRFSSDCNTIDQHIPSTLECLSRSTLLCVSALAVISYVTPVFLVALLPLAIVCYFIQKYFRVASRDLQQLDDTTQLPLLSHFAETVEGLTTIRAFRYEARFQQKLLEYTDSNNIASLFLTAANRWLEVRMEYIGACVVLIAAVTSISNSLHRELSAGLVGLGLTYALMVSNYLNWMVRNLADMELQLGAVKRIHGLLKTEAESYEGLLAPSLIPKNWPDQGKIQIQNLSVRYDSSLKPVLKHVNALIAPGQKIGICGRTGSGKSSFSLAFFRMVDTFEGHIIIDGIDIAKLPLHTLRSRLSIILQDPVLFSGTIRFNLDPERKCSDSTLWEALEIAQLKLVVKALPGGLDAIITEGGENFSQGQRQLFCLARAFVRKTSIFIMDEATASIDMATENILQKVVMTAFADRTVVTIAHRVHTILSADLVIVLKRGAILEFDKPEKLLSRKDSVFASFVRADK

SMILES	Activity [1] [mg/dL]	Activity [2] [mg/dL]	Activity [3] [mg/dL]	Activity [4] [mg/dL]	Activity [5] [ng/mL]	Activity [6] [IU/L]	Activity [14] [ng/mL]	Activity [16] [ng/mL]	Activity [17] [mg]	Activity [19] [mg]	Ratio [20] [ng/mg]	other results
CC1(C)C2CCC1(CS(=O)(=O)NCCc1ccc(S(=O)(=O)NC(=S)Nc3ccccc3)cc1)C(=O)C2 (stereo not given)	149.03	149.35	160.61	151.58	–	–	–	–	–	–	–	–
CC(C)c1cc(C(C)C)c(S(=O)(=O)NCCc2ccc(S(=O)(=O)NC(=S)Nc3ccccc3)cc2)c(C(C)C)c1	152.76	142.08	168.72	149.51	–	–	–	–	–	–	–	–
O=S(=O)(NC(=S)Nc1ccccc1)c1ccc(CCNS(=O)(=O)c2cccs2)cc1	140.96	139.26	141.6	150.23	1.46	72.19	3.01	1.19	7.68	20.69	1.06	Activity [7]: Active; Activity [8]: inactive; Activity [9]: Active; Activity [10]: Active; Activity [11]: inactive; Activity [12]: 0.32 nmol; Activity [13]: inactive; Activity [15]: 0.35 nmol; Activity [18]: inactive; Activity [21]: Active; Activity [22]: 0.3 nmol; Activity [23]: inactive
COc1ccc(S(=O)(=O)NCCc2ccc(S(=O)(=O)NC(=S)Nc3ccccc3)cc2)cc1	154.79	124.7	144.75	150.98	0.53	108.01	2.75	0.7	104.25	7.24	0.77	–
Cc1ccc(S(=O)(=O)NCCc2ccc(S(=O)(=O)NC(=S)Nc3ccccc3)cc2)cc1	173.51	152.6	157.14	151.25	–	–	–	–	–	–	–	–
O=S(=O)(NC(=S)Nc1ccccc1)c1ccc(CCNS(=O)(=O)c2cccc3cccnc23)cc1	140.08	139.63	160.22	147.97	0.6	71.3	2.26	1.36	11.33	9.93	0.84	–
COc1ccc(S(=O)(=O)NCCc2ccc(S(=O)(=O)NC(=S)Nc3ccc(Cl)cc3)cc2)cc1	151.74	139.54	158.69	141.45	0.52	73.92	2.69	0.71	69.35	28.51	0.72	–
COc1cc(NC(=O)CO[C@H]2O[C@H](CO)[C@@H](O)[C@H](O)[C@H]2O)c(Cl)cc1C(=O)NCCc1ccc(S(=O)(=O)NC(=O)NC2CCCCC2)cc1	–	–	–	–	–	–	–	–	–	–	–	Kd [24]: 2.08 nM
COc1ccc(Cl)cc1C(=O)NCCc1ccc(S(=O)(=O)NC(=O)NC2CCCCC2)cc1 [GLYBURIDE]	128.34	124.28	135.24	140.49	2.46	41.08	3.83	2.66	8.71	17.46	1.98	–
COc1ccc(S(=O)(=O)NCCc2ccc(S(=O)(=O)NC(=O)Nc3cccc4ccccc34)cc2)cc1	157.9	143.6	156.4	155.68	–	–	–	–	–	–	–	–
O=S(=O)(NCCc1ccc(S(=O)(=O)NC(=S)Nc2ccccc2)cc1)c1ccc(F)cc1	165.3	146.4	165.7	148.8	–	–	–	–	–	–	–	–
COc1cc(NC(C)=O)c(Cl)cc1C(=O)NCCc1ccc(S(=O)(=O)NC(=O)NC2CCCCC2)cc1	–	–	–	–	–	–	–	–	–	–	–	Kd [24]: 0.38 nM
O=S(=O)(NCCc1ccc(S(=O)(=O)NC(=S)Nc2ccccc2)cc1)c1ccccc1	158.27	134.44	151.62	146.02	0.78	68.09	0.39	0.35	10.66	6.93	0.31	–
